A short description of data set [1]: Compound was tested for the partition coefficient between octanol and water. It is filed as physicochemical. A digest of the protocol: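 Octanol/water partition: octanol and water mutually pre-saturated for 24 h before the study; compound absorbance read at 318 nm in the water-saturated octanol phase and in the octanol-saturated water phase; coefficient taken as the ratio of the two absorbances.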

A further data set deals with RIF-1. Description: Anoxic/Oxic uptake ratio was measured in RIF-1 cell line at 3h. The format is functional, cell-based. As to conditions: Mus musculus. A digest of the protocol: (§1)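 [131I]-labelled agent at 50 μM in 1 mL medium (25 mM HEPES), rinsed then replaced with fresh labelled medium. Monolayers (exponential or unfed plateau phase) held as thin film at 37 °C under 95% air/5% CO2 (oxic) or 95% N2/5% CO2 (anoxic) for 3 h. Cells trypsinized, gamma-counted, uptake as pmol/10^6 cells. Ratio = anoxic/oxic uptake, three plates.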

A further data set relates to V79. Description: Anoxic/Oxic uptake ratio was measured in V-79 cell line at 3h. Conditions: Cricetulus griseus. It is filed as functional, cell-based. The procedure, abridged:
as §1

The species named for a further data set is Rattus norvegicus. As to the kind of experiment: Anoxic/Oxic uptake ratio was measured in rat myocytes at 3h. The format is functional. The procedure, abridged:
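Adult rat myocytes from collagenase dissociation, cultured overnight at 37 °C in modified MEM. Thin medium layer with 50 μM [131I]-labelled agent at 37 °C under 95% air/5% CO2 or 95% N2/5% CO2, anoxia confirmed by dithionite/methylene blue indicator. Cells rinsed cold, EtOH-fixed, counted microscopically, scraped and gamma-counted. Uptake as dpm per cells; eight plates.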

The subject of another data set is CaOs-1 cell line. Description: Anoxic/Oxic uptake ratio was measured in CaOs-1 cell line at 3h. As to conditions: Canis lupus familiaris. The format is functional, cell-based. The procedure, abridged:
as §1

A further data set relates to EMT6. Description: Anoxic/Oxic uptake ratio was measured in EMT-6 cell line at 3h. As to conditions: Mus musculus. The format is functional, cell-based. A digest of the protocol: as §1

In the case of `O=[N+]([O-])c1nccn1C[C@@H](O)CF`, the Partition coefficient in data set [1] stood at 0.4. Besides, the Uptake ratio in the data set with RIF-1 is 28.5; in the data set on V79, 27.3; in the data set filed under Rattus norvegicus, 20.3; in the data set with CaOs-1 cell line it was 18; in the data set with EMT6 it was 12.6.
The compound `COC[C@H](O)Cn1ccnc1[N+](=O)[O-]` yielded a Partition coefficient in data set [1] of 0.41.
Same read-out and setting: in the case of `COC[C@H](O)Cn1cc(Br)nc1[N+](=O)[O-]` it was 2.87.
Turning to `O=[N+]([O-])c1nccn1C[C@@H](O)C/C=C/I`, in data set [1], the Partition coefficient is 2.52. In addition, the Uptake ratio in the data set on RIF-1 turned out to be 23.2; with V79 it was 12.5; in the data set filed under Rattus norvegicus, 22; in the data set on CaOs-1 cell line, 10.2; with EMT6 it was 11.

The values are drawn from ChEMBL document CHEMBL1125583, “Synthesis of an (iodovinyl)misonidazole derivative for hypoxia imaging” (J Med Chem, 1991).
